Data from ChEMBL document CHEMBL4689842, “EUbOPEN Chemogenomics Library wave 1” (2021).

System: U2OS
Assay: Multiplex assay against U2OS
Format: toxicity, cell-based
Settings: human
Method in brief: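 With compound added, live cells were imaged on a CQ1 microscope at 37°C and 5% CO2; staining with Hoechst33342, BioTracker Green Microtubule Cytoskeleton Dye, MitoTracker Red and Annexin V Alexa Fluor 680 had been done at seeding. The CellPathfinder machine-learning gating scheme split cells into Hoechst high-intensity objects or normal cells, normal cells into healthy, pyknosed or fragmented nuclei, and pyknosed cells into mitotic or apoptotic. The tubulin, mitochondrial-mass and membrane-permeability phenotypes are per cents of healthy-nucleus cells.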

[1] = 12 h, 1 µM, compound concentration 1 uM, replicate 1
[2] = 12 h, 1 µM, compound concentration 1 uM, replicate 2
[3] = 12 h, 10 µM, compound concentration 10 uM, replicate 1
[4] = 12 h, 10 µM, compound concentration 10 uM, replicate 2
[5] = 24 h, 1 µM, compound concentration 1 uM, replicate 1
[6] = 24 h, 1 µM, compound concentration 1 uM, replicate 2
[7] = 24 h, 10 µM, compound concentration 10 uM, replicate 1
[8] = 24 h, 10 µM, compound concentration 10 uM, replicate 2
[9] = 48 h, 1 µM, compound concentration 1 uM, replicate 1
[10] = 48 h, 1 µM, compound concentration 1 uM, replicate 2
[11] = 48 h, 10 µM, compound concentration 10 uM, replicate 1
[12] = 48 h, 10 µM, compound concentration 10 uM, replicate 2

SMILES: Cc1c(P(=S)(c2ccccc2)c2ccccc2)n2ccccc2[n+]1C/C=C/c1ccccc1.[Br-]
- Population Apoptotic (%) [1]: 54%
- Population Fragmented Nuclei (%) [1]: 21%
- Population Healthy Nuclei (%) [1]: 69%
- Population Hoechst High Intensity Objects (%) [1]: 5%
- Population Membrane Permeable-Phenotype (%) [1]: 13%
- Population Mitochondria Different-Phenotype (%) [1]: 35%
- Population Mitotic Cells (%) [1]: 45%
- Population Normal (%) [1]: 94%
- Population Pyknosed Nuclei (%) [1]: 9%
- Population Tubulin-Different-Phenotype (%) [1]: 26%
- Total Cell Count [1]: 133
- Population Apoptotic (%) [2]: 75%
- Population Fragmented Nuclei (%) [2]: 50%
- Population Healthy Nuclei (%) [2]: 45%
- Population Hoechst High Intensity Objects (%) [2]: 22%
- Population Membrane Permeable-Phenotype (%) [2]: 10%
- Population Mitochondria Different-Phenotype (%) [2]: 50%
- Population Mitotic Cells (%) [2]: 25%
- Population Normal (%) [2]: 77%
- Population Pyknosed Nuclei (%) [2]: 4%
- Population Tubulin-Different-Phenotype (%) [2]: 31%
- Total Cell Count [2]: 93
- Population Apoptotic (%) [3]: 89%
- Population Fragmented Nuclei (%) [3]: 28%
- Population Healthy Nuclei (%) [3]: 9%
- Population Hoechst High Intensity Objects (%) [3]: 21%
- Population Membrane Permeable-Phenotype (%) [3]: 88%
- Population Mitochondria Different-Phenotype (%) [3]: 100%
- Population Mitotic Cells (%) [3]: 10%
- Population Normal (%) [3]: 78%
- Population Pyknosed Nuclei (%) [3]: 61%
- Population Tubulin-Different-Phenotype (%) [3]: 100%
- Total Cell Count [3]: 121
- Population Apoptotic (%) [4]: 94%
- Population Fragmented Nuclei (%) [4]: 21%
- Population Healthy Nuclei (%) [4]: 10%
- Population Hoechst High Intensity Objects (%) [4]: 8%
- Population Membrane Permeable-Phenotype (%) [4]: 83%
- Population Mitochondria Different-Phenotype (%) [4]: 83%
- Population Mitotic Cells (%) [4]: 5%
- Population Normal (%) [4]: 91%
- Population Pyknosed Nuclei (%) [4]: 68%
- Population Tubulin-Different-Phenotype (%) [4]: 83%
- Total Cell Count [4]: 108
- Population Apoptotic (%) [5]: 55%
- Population Fragmented Nuclei (%) [5]: 12%
- Population Healthy Nuclei (%) [5]: 73%
- Population Hoechst High Intensity Objects (%) [5]: 5%
- Population Membrane Permeable-Phenotype (%) [5]: 12%
- Population Mitochondria Different-Phenotype (%) [5]: 18%
- Population Mitotic Cells (%) [5]: 45%
- Population Normal (%) [5]: 94%
- Population Pyknosed Nuclei (%) [5]: 13%
- Population Tubulin-Different-Phenotype (%) [5]: 12%
- Total Cell Count [5]: 174
- Population Apoptotic (%) [6]: 75%
- Population Fragmented Nuclei (%) [6]: 55%
- Population Healthy Nuclei (%) [6]: 40%
- Population Hoechst High Intensity Objects (%) [6]: 33%
- Population Membrane Permeable-Phenotype (%) [6]: 9%
- Population Mitochondria Different-Phenotype (%) [6]: 31%
- Population Mitotic Cells (%) [6]: 25%
- Population Normal (%) [6]: 66%
- Population Pyknosed Nuclei (%) [6]: 3%
- Population Tubulin-Different-Phenotype (%) [6]: 15%
- Total Cell Count [6]: 124
- Population Fragmented Nuclei (%) [7]: 34%
- Population Healthy Nuclei (%) [7]: 4%
- Population Hoechst High Intensity Objects (%) [7]: 14%
- Population Membrane Permeable-Phenotype (%) [7]: 75%
- Population Mitochondria Different-Phenotype (%) [7]: 100%
- Population Normal (%) [7]: 85%
- Population Pyknosed Nuclei (%) [7]: 61%
- Population Tubulin-Different-Phenotype (%) [7]: 100%
- Total Cell Count [7]: 154
- Population Apoptotic (%) [8]: 100%
- Population Fragmented Nuclei (%) [8]: 23%
- Population Healthy Nuclei (%) [8]: 38%
- Population Hoechst High Intensity Objects (%) [8]: 26%
- Population Membrane Permeable-Phenotype (%) [8]: 81%
- Population Mitochondria Different-Phenotype (%) [8]: 81%
- Population Mitotic Cells (%) [8]: 0%
- Population Normal (%) [8]: 73%
- Population Pyknosed Nuclei (%) [8]: 38%
- Population Tubulin-Different-Phenotype (%) [8]: 81%
- Total Cell Count [8]: 163
- Population Fragmented Nuclei (%) [9]: 7%
- Population Healthy Nuclei (%) [9]: 85%
- Population Hoechst High Intensity Objects (%) [9]: 5%
- Population Membrane Permeable-Phenotype (%) [9]: 3%
- Population Mitochondria Different-Phenotype (%) [9]: 13%
- Population Normal (%) [9]: 94%
- Population Pyknosed Nuclei (%) [9]: 7%
- Population Tubulin-Different-Phenotype (%) [9]: 11%
- Total Cell Count [9]: 277
- Population Apoptotic (%) [10]: 60%
- Population Fragmented Nuclei (%) [10]: 42%
- Population Healthy Nuclei (%) [10]: 49%
- Population Hoechst High Intensity Objects (%) [10]: 25%
- Population Membrane Permeable-Phenotype (%) [10]: 5%
- Population Mitochondria Different-Phenotype (%) [10]: 21%
- Population Mitotic Cells (%) [10]: 40%
- Population Normal (%) [10]: 74%
- Population Pyknosed Nuclei (%) [10]: 8%
- Population Tubulin-Different-Phenotype (%) [10]: 8%
- Total Cell Count [10]: 213
- Population Fragmented Nuclei (%) [11]: 43%
- Population Healthy Nuclei (%) [11]: 3%
- Population Hoechst High Intensity Objects (%) [11]: 19%
- Population Membrane Permeable-Phenotype (%) [11]: 66%
- Population Mitochondria Different-Phenotype (%) [11]: 100%
- Population Normal (%) [11]: 80%
- Population Pyknosed Nuclei (%) [11]: 53%
- Population Tubulin-Different-Phenotype (%) [11]: 100%
- Total Cell Count [11]: 207
- Population Apoptotic (%) [12]: 100%
- Population Fragmented Nuclei (%) [12]: 75%
- Population Healthy Nuclei (%) [12]: 18%
- Population Hoechst High Intensity Objects (%) [12]: 21%
- Population Membrane Permeable-Phenotype (%) [12]: 75%
- Population Mitochondria Different-Phenotype (%) [12]: 75%
- Population Mitotic Cells (%) [12]: 0%
- Population Normal (%) [12]: 78%
- Population Pyknosed Nuclei (%) [12]: 6%
- Population Tubulin-Different-Phenotype (%) [12]: 75%
- Total Cell Count [12]: 153
